Data on eight compounds can be found in ChEMBL document CHEMBL2331240, “Focused library development of 2-phenylacrylamides as broad spectrum cytotoxic agents” (2013).

As a reminder, the GI50 is the concentration giving 50% growth inhibition.

Test [1] in a line: Cytotoxicity against human SJ-G2 cells assessed as growth inhibition measured after 72 hrs by MTT assay. It is filed as functional. The settings on record: SJ-G2, 72 h. A digest of the protocol: (§1)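 Cells in log phase were seeded in duplicate at 2500–4000 cells/well in supplemented DMEM (37 °C, 5% CO2). Drug from a 40 mM DMSO stock was added on day 0, 24 h post-plating. Read-out was MTT absorbance at 540 nm after 72 h.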
For orientation: Formazan colour is commonly taken as a measure of viable cells.

Another test has as its system DU-145. In words: Cytotoxicity against human DU145 cells assessed as growth inhibition measured after 72 hrs by MTT assay. It is filed as functional. The settings on record: DU-145, 72 h. A digest of the protocol:
as §1

A further test relates to MCF7. The experiment in a line: Cytotoxicity against human MCF7 cells assessed as growth inhibition measured after 72 hrs by MTT assay. It is filed as functional. The settings on record: MCF7, 72 h. A digest of the protocol: as §1
Another test concerns A2780. In words: Cytotoxicity against human A2780 cells assessed as growth inhibition measured after 72 hrs by MTT assay. It is filed as functional. The settings on record: A2780, 72 h. In outline: as §1
The next test relates to SW480. The experiment in a line: Cytotoxicity against human SW480 cells assessed as growth inhibition measured after 72 hrs by MTT assay. It is filed as functional. The settings on record: SW480, 72 h. A digest of the protocol:
as §1

A short description of test [2]: Cytotoxicity against mouse SMA cells assessed as growth inhibition measured after 72 hrs by MTT assay.
The nature of test [3]: Cytotoxicity against human H460 cells assessed as growth inhibition measured after 72 hrs by MTT assay. It is filed as functional. To be noted: NCI-H460, 72 h. A digest of the protocol: as §1
The nature of test [4]: Cytotoxicity against human BE(2)-C cells assessed as growth inhibition measured after 72 hrs by MTT assay. It is filed as functional. A digest of the protocol:
as §1

A further test concerns A-431. The experiment in a line: Cytotoxicity against human A431 cells assessed as growth inhibition measured after 72 hrs by MTT assay. It is filed as functional. To be noted: A-431, 72 h. In outline: as §1
The next test relates to HT-29. In words: Cytotoxicity against human HT-29 cells assessed as growth inhibition measured after 72 hrs by MTT assay. It is filed as functional. The settings on record: HT-29, 72 h. In outline:
as §1

The nature of test [5]: Cytotoxicity against human MIA cells assessed as growth inhibition measured after 72 hrs by MTT assay. It is filed as functional. A digest of the protocol: as §1

As for `N#C/C(=C\c1c[nH]c2ccccc12)C(=O)c1c[nH]c2ccccc12`, the GI50 is 13 µM in test [1]; 17 µM with DU-145; 11 µM in the test on MCF7; 9.3 µM with A2780; 8.3 µM in the test on SW480; 15 µM in test [2]. The concentration for 50% growth inhibition (GI50) stood at 7.6 µM in [3]; 12 µM in test [4]; 7.6 µM with A-431; 6 µM in the test with HT-29; 14 µM in [5].

On to `COc1ccc(/C=C(\C#N)C(=O)NCc2ccc(Cl)c(Cl)c2)cc1`, for which the GI50 in test [1] is greater than 100 µM; in the test on DU-145, 70 µM; with MCF7, 45 µM; with A2780, 86 µM; in the test on SW480, 95 µM; in test [2] it was greater than 100 µM. Also, the GI50 was greater than 100 µM in [3]; 93 µM in test [4]; 90 µM in the test with A-431; greater than 100 µM with HT-29; 79 µM in test [5].

Turning to `COc1ccc(CNC(=O)/C(C#N)=C/c2ccoc2)cc1`, the 50% growth inhibitory concentration (GI50) in test [1] amounted to 8 µM; with DU-145, 7 µM; in the test with MCF7 it was 7 µM; with A2780 it was 6 µM; in the test with SW480 it was 8 µM; in test [2], 7 µM. Also, the GI50 in [3] is 8 µM; in test [4] it was 7 µM; in the test on A-431, 5 µM; in the test with HT-29, 6 µM; in test [5], 8 µM.

Take `N#C/C(=C\c1c(F)c(F)c(F)c(F)c1F)C(=O)c1ccc[nH]1`: the GI50 in [1] was 23 µM; with DU-145 it was greater than 100 µM; with MCF7, 23 µM; in the test on A2780, 64 µM; in the test on SW480, greater than 100 µM; in test [2], greater than 100 µM. Besides, the GI50 turned out to be 31 µM in [3]; 14 µM in test [4]; 64 µM in the test on A-431; 224 µM with HT-29; 25 µM in test [5].

As to `COc1ccc(CNC(=O)/C(C#N)=C/c2ccc(-c3ccccc3)o2)cc1`, the GI50 in test [1] is greater than 100 µM; in the test on DU-145, greater than 100 µM; in the test on MCF7, 3 µM; in the test with A2780, greater than 100 µM; with SW480, greater than 100 µM; in [2], greater than 100 µM. Besides, the 50% growth inhibitory concentration (GI50) in test [3] was greater than 100 µM; in test [4], greater than 100 µM; in the test with A-431, greater than 100 µM; in the test on HT-29 it was 56 µM; in [5], greater than 100 µM.

As for `COc1ccc(CNC(=O)/C(C#N)=C/c2ccc(Br)o2)cc1`, the GI50 was found to be 13 µM in test [1]; 12 µM in the test with DU-145; 11 µM with MCF7; 12 µM with A2780; 14 µM with SW480; 14 µM in test [2]. In addition, the GI50 in test [3] was found to be 16 µM; in test [4], 13 µM; in the test on A-431 it was 9 µM; with HT-29, 10 µM; in [5], 16 µM.

As to `COc1ccc(CNC(=O)/C(C#N)=C/c2ccc(C)o2)cc1`, the GI50 was found to be 75 µM in [1]; 39 µM in the test on DU-145; 21 µM in the test on MCF7; 60 µM in the test with A2780; 29 µM with SW480; 69 µM in test [2]. Moreover, the 50% growth inhibitory concentration (GI50) in test [3] was greater than 100 µM; in [4] it was 21 µM; in the test on A-431, 58 µM; in the test on HT-29, 92 µM; in test [5], 51 µM.

With `COc1ccc(CNC(=O)/C(C#N)=C/c2ccc(C)cc2)cc1`, the concentration for 50% growth inhibition (GI50) worked out at 39 µM in test [1]; 34 µM in the test on DU-145; 36 µM in the test with MCF7; 33 µM in the test on A2780; 34 µM in the test with SW480; 42 µM in test [2]. The GI50 in test [3] was 41 µM; in test [4], 35 µM; in the test on A-431, 26 µM; in the test on HT-29, 36 µM; in [5], 38 µM.
